The values that follow come from ChEMBL document CHEMBL1143133, “Discovery of a dopamine D4 selective PET ligand candidate taking advantage of a click chemistry based REM linker” (Bioorg Med Chem Lett, 2008).

For data set [1], the target named is T1, D(3) dopamine receptor (Homo sapiens, UniProt P35462). Put plainly: Displacement of [3H]spiperone from human cloned dopamine D3 receptor at 100 uM.
Data set [2] addresses T2, D(2) dopamine receptor (Homo sapiens, UniProt P14416). Put plainly: Displacement of [3H][…] from human cloned dopamine D2 long receptor at 100 uM.
In data set [3] the target is T3, D(4) dopamine receptor (Homo sapiens) (UniProt P21917).
T3 sequence (whole entry): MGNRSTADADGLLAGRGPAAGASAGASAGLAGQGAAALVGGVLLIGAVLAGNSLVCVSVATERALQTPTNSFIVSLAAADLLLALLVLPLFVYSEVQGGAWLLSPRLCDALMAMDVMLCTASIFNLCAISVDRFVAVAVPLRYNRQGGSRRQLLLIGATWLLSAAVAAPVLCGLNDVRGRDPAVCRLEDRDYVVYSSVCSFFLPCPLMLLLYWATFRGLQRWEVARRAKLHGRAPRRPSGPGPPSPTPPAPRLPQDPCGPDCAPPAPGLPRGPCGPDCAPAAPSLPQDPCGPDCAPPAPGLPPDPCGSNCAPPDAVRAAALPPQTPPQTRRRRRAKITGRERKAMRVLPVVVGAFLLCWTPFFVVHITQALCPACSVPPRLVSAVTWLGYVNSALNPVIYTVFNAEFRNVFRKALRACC
Put plainly: Displacement of [3H]spiperone from human cloned dopamine D4 receptor at 100 uM. A general note: Loss of bound radioactivity is the signal in a displacement assay; it reports binding, not function.

Data set [4] in a line: Binding affinity to pig cortical membrane 5HT1A receptor. Also noted: species or system Sus scrofa. An outline of the steps:
(§1)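 Porcine cortical membranes with selective radioligands: [³H]8-OH-DPAT or [³H][…] for 5-HT1A, [³H]ketanserin for 5-HT2, and [³H]prazosin for α1. Ki (nM) is the mean of 2–4 experiments, each in triplicate.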

Data set [5] has as its target T2, D(2) dopamine receptor. Put plainly: Binding affinity to human dopamine D2 long receptor. An outline of the steps:
(§2)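 Competition radioligand binding at human dopamine receptors: displacement of [³H]spiperone from D2long, D3 and D4.4, screened with test compound at 10 μM, 100 nM and 1 nM. Ki values in nM are means of 2–4 experiments, each run in triplicate.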

The next data set has as its target D(1A) dopamine receptor (Sus scrofa, UniProt P50130). Put plainly: Binding affinity to pig cortical membrane dopamine D1 receptor. An outline of the steps: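 Porcine D1 receptor binding: displacement of [³H]SCH23390, screened with test compound at 10 μM, 100 nM and 1 nM. Ki (nM) is the mean of 2–4 experiments, each in triplicate.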
For the next data set, the species on record is Homo sapiens. The data set is described as follows: Selectivity for human dopamine D4 receptor over human dopamine D2 receptor.
The next data set has as its target T4, D(4) dopamine receptor (Homo sapiens, UniProt P21917).
T4 sequence (P21917 whole entry): T3 sequence (whole entry)
Put plainly: Binding affinity to human dopamine D4.4 receptor. The gist of the method:
as §2

Data set [6] has as its target 5-hydroxytryptamine receptor 2A (Sus scrofa, UniProt P50129). Put plainly: Displacement of [3H]ketanserin from pig cortical membrane 5HT2 receptor. The gist of the method: as §1
The nature of data set [7]: Displacement of [3H]prazosin from pig cortical membrane adrenergic alpha-1 receptor. More on the design: species or system Sus scrofa. The gist of the method:
as §1

For data set [8], the target named is T1, D(3) dopamine receptor. The data set is described as follows: Binding affinity to human D3 receptor. The gist of the method:
as §2

Data set [9] can be described thus: Stability in human serum at 90 mins. It is filed as ADME, cell-free. Conditions: read-out: Stability. An outline of the steps: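 The ¹⁸F-labelled radioligand was incubated in human serum for 90 min, and intact tracer was quantified by radio-HPLC.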
A short description of data set [10]: Distribution coefficient, log D at pH 7.4. Type of data set: physicochemical. Conditions: octanol/water. The gist of the method: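 Lipophilicity determined on the ¹⁸F-labelled radioligand as logD at pH 7.4, n = 6.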
Data set [11] addresses Dopamine receptors; D3 & D4 (Homo sapiens) (UniProt P35462+P21917). Put plainly: Selectivity for human dopamine D4 receptor over human dopamine D3 receptor.

T1 sequence (P35462 whole entry): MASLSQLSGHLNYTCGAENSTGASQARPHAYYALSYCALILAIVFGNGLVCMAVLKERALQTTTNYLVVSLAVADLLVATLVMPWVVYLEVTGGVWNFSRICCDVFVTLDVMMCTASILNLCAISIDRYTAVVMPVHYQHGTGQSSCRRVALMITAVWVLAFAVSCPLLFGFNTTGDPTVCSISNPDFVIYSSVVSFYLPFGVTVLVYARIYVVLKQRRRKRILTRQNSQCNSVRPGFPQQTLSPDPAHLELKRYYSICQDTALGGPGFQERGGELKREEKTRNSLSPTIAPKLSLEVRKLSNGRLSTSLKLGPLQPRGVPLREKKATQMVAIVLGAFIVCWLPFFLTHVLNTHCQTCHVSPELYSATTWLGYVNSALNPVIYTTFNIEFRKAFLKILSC
5-hydroxytryptamine receptor 2A, sequence (P50129 whole entry): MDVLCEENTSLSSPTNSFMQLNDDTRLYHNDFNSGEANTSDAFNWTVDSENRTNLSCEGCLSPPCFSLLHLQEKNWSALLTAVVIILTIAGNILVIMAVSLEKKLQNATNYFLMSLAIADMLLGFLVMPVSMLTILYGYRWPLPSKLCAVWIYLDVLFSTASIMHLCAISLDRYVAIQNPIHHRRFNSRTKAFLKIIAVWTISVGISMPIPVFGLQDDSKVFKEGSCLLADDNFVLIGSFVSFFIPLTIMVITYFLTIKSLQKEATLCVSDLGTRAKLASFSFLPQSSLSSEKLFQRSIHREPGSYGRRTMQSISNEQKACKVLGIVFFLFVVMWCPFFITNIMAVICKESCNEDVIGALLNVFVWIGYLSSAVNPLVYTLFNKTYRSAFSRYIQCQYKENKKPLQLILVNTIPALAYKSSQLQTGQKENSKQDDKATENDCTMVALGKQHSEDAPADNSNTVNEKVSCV
D(1A) dopamine receptor, sequence (P50130 whole entry): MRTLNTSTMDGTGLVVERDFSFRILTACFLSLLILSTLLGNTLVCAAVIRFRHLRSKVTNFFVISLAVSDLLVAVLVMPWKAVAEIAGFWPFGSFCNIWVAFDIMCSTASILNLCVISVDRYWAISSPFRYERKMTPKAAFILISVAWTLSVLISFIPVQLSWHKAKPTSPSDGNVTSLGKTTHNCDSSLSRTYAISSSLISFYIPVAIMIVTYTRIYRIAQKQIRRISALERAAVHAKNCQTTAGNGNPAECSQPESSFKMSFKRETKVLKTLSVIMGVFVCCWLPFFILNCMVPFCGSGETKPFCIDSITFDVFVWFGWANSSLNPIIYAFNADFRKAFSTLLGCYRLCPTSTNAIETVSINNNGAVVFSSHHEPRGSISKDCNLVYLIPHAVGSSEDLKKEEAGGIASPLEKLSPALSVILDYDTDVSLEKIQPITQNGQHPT
T2 sequence (P14416 whole entry): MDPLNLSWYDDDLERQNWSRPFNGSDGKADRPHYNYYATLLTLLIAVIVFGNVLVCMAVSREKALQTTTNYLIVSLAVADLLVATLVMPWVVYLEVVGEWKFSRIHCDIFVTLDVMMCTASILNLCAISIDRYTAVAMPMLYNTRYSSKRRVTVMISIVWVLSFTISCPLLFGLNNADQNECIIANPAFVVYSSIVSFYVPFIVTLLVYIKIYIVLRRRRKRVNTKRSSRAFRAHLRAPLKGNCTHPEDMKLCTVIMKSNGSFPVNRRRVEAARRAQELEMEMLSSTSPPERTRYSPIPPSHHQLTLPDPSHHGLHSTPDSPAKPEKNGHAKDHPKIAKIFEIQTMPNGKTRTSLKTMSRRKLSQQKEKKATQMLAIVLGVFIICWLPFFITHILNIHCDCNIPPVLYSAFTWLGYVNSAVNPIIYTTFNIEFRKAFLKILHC
Dopamine receptors; D3 & D4 (Homo sapiens), sequence (P35462 whole entry, looked up, one chain of several): as the sequence (P35462 whole entry) above

As for `COc1cccc(CN2CCN(c3ccccc3OC)CC2)c1`, the Activity at D(3) dopamine receptor [1] came to 39%; on D(2) dopamine receptor [2], 6%; in data set [3], 26%.

As usually defined, the Ki is the equilibrium dissociation constant of an inhibitor or competing ligand from its target. Consider `COc1cc(CN2CCN(c3ccc(Cl)cc3)CC2)ccc1OCCF`, for which the Ki in data set [4] is 18000 nM; at D(2) dopamine receptor [5], 21000 nM; at D(1A) dopamine receptor, 5700 nM; at D(4) dopamine receptor, 12 nM; in [6], 850 nM; in [7] it was 18 nM. The inhibitory constant (Ki) on D(3) dopamine receptor [8] turned out to be 4900 nM. Also, in the data set listed under Homo sapiens, the Ratio Ki amounted to 1750.

On to `Fc1ccc(N2CCN(Cc3ccccc3Br)CC2)cc1`, for which the figures for the Activity (at D(3) dopamine receptor [1]; at D(2) dopamine receptor [2]; in data set [3]) were 1%, 1% and 4%, respectively.

With `COc1ccccc1N1CCN(Cc2ccc(OCCF)cc2)CC1`, the inhibition constant (Ki) at D(2) dopamine receptor [5] was 120 nM; at D(1A) dopamine receptor, 3400 nM; at D(4) dopamine receptor it was 3.7 nM; in [6] it was 5400 nM; in data set [7] it was 47 nM; at D(3) dopamine receptor [8], 77 nM.

With `Cc1ccc(N2CCN(Cc3ccc(C#N)cc3)CC2)cc1`, the results for the Activity (on D(3) dopamine receptor [1]; on D(2) dopamine receptor [2]; in data set [3]) were 4%, -0% and 59%, respectively.

Take `N#Cc1ccc(CN2CCN(c3ccc(Cl)c(Cl)c3)CC2)cc1`: the results for the Activity (at D(3) dopamine receptor [1]; on D(2) dopamine receptor [2]; in data set [3]) were -0%, -0% and 91%, respectively.

Regarding `COc1cccc(N2CCN(Cc3ccc(C#N)cc3)CC2)c1`, the Activity is 6% at D(3) dopamine receptor [1], 2% on D(2) dopamine receptor [2] and 69% in data set [3].

On to `COc1ccccc1N1CCN(Cc2ccccc2Br)CC1`, for which the Activity on D(3) dopamine receptor [1] was 21%; at D(2) dopamine receptor [2], 9%; in [3], 44%.

Turning to `Clc1ccc(N2CCN(Cc3cc4ccccn4n3)CC2)cc1`, the Ki in [4] is 1700 nM; on D(1A) dopamine receptor, 5500 nM; in [6], 900 nM; in data set [7], 270 nM.

Regarding `COc1cccc(CN2CCN(c3ccccc3Cl)CC2)c1`, the Activity on D(3) dopamine receptor [1] amounted to 13%; at D(2) dopamine receptor [2], 4%; in [3], 55%.

Turning to `Clc1ccccc1N1CCN(Cc2ccccc2Br)CC1`, the Activity on D(3) dopamine receptor [1] was 4%; at D(2) dopamine receptor [2] it was -0%; in data set [3] it was 9%.

`FCCOc1cccc(CN2CCN(c3ccc(Cl)cc3)CC2)c1`: the inhibition constant Ki in data set [4] came out at 3300 nM; at D(2) dopamine receptor [5] it was 590 nM; on D(1A) dopamine receptor it was 5100 nM; on D(4) dopamine receptor, 82 nM; in data set [6], 980 nM; in data set [7], 190 nM. This molecule also registered a Ki at D(3) dopamine receptor [8] of 1100 nM.

Regarding `COc1cccc(CN2CCN(c3ccc(F)cc3)CC2)c1`, the Activity at D(3) dopamine receptor [1] is -0%; on D(2) dopamine receptor [2], 2%; in [3], 18%.

In the case of `COc1ccccc1N1CCN(Cc2cccc(OCCF)c2)CC1`, the Ki in [4] was 32 nM; at D(2) dopamine receptor [5], 57 nM; at D(1A) dopamine receptor it was 5200 nM; at D(4) dopamine receptor it was 1.6 nM; in data set [6] it was 1900 nM; in [7] it was 36 nM. On D(3) dopamine receptor [8], this molecule gave a Ki of 270 nM.

`COc1cccc(CN2CCN(c3cccc(OC)c3)CC2)c1`: the figures for the Activity (on D(3) dopamine receptor [1]; at D(2) dopamine receptor [2]; in [3]) were 9%, -0% and 46%, respectively.

Turning to `FCCOc1ccc(CN2CCN(c3ccc(Cl)cc3)CC2)cc1`, the Ki in data set [4] came to 5200 nM; at D(2) dopamine receptor [5], 1100 nM; at D(1A) dopamine receptor, 1400 nM; at D(4) dopamine receptor, 50 nM; in [6], 1800 nM; in [7] it was 160 nM. The affinity at D(3) dopamine receptor [8], expressed as Ki, was 1100 nM.

On to `N#Cc1ccc(CN2CCN(c3ccccc3Cl)CC2)cc1`, for which the Activity on D(3) dopamine receptor [1] worked out at 2%; on D(2) dopamine receptor [2] it was 2%; in [3] it was 73%.

As to `COc1ccccc1N1CCN(Cc2ccc(C#N)cc2)CC1`, the Activity on D(3) dopamine receptor [1] was determined as 5%; on D(2) dopamine receptor [2], 4%; in [3], 82%.

`COc1cc(CN2CCN(c3ccccc3OC)CC2)c(OCCF)cc1OC`: the Ki was 100 nM in data set [4]; 94 nM at D(2) dopamine receptor [5]; 6800 nM at D(1A) dopamine receptor; 1.3 nM on D(4) dopamine receptor; 280 nM in data set [6]; 13 nM in data set [7]. On D(3) dopamine receptor [8], this molecule had a Ki of 330 nM.

On to `N#Cc1ccc(CN2CCN(c3ccc(F)cc3)CC2)cc1`, for which the Activity at D(3) dopamine receptor [1] is 15%; on D(2) dopamine receptor [2], -0%; in data set [3] it was 47%.

As a reminder, the logD is lipophilicity at a set pH, counting ionised and neutral species. Consider `COc1cc(CN2CCN(c3ccc(Cl)cc3)CC2)c(OCC[18F])cc1OC`, for which the remaining at 1.5 h in [9] is greater than 95%. Also, the log distribution coefficient (logD) in data set [10] turned out to be 2.8.

As for `COc1cc(CN2CCN(c3ccccc3OC)CC2)ccc1OCCF`, the Ki was determined as 100 nM in data set [4]; 310 nM at D(2) dopamine receptor [5]; 5400 nM on D(1A) dopamine receptor; 1.8 nM at D(4) dopamine receptor; 2100 nM in data set [6]; 21 nM in [7]. For the same molecule, the affinity on D(3) dopamine receptor [8], expressed as Ki, was 1100 nM.

Turning to `COc1cc(CN2CCN(c3ccc(Cl)cc3)CC2)c(OCCF)cc1OC`, the Ratio Ki in [11] was 2300; in the data set listed under Homo sapiens, 450. Moreover, the Ki came to 2800 nM in [4]; 760 nM on D(2) dopamine receptor [5]; 3500 nM on D(1A) dopamine receptor; 1.7 nM on D(4) dopamine receptor; 100 nM in data set [6]; 4.4 nM in [7]. The same molecule registered a Ki at D(3) dopamine receptor [8] of 3900 nM.

With `Clc1ccc(N2CCN(Cc3ccccc3Br)CC2)cc1Cl`, the Activity is 14% on D(3) dopamine receptor [1], 10% at D(2) dopamine receptor [2] and -0% in [3].

As to `COc1cccc(CN2CCN(c3ccc(C)cc3)CC2)c1`, the Activity at D(3) dopamine receptor [1] is 39%; at D(2) dopamine receptor [2], 6%; in data set [3], 45%.

As for `COc1cccc(N2CCN(Cc3ccccc3Br)CC2)c1`, the Activity on D(3) dopamine receptor [1] is -0%; on D(2) dopamine receptor [2], 2%; in [3] it was 4%.

For `Cc1ccc(N2CCN(Cc3ccccc3Br)CC2)cc1`, the Activity came out at 16% on D(3) dopamine receptor [1], 6% at D(2) dopamine receptor [2] and 7% in [3].

For the molecule `COc1cccc(CN2CCN(c3ccc(Cl)c(Cl)c3)CC2)c1`, the Activity at D(3) dopamine receptor [1] came to 2%; at D(2) dopamine receptor [2], 9%; in data set [3], 92%.
